Assay outcomes: PubChem BioAssay, The Scripps Research Institute Molecular Screening Center
SIAE primary = human SIAE inhibitors, primary screen, biochemical, fluorescence polarization, FP-Rh probe, 1536-well HTS; SIAE FP-Rh probe binding; Sialate O-acetylesterase (Homo sapiens), Q9HAT2; 370,000 tested, 0.69% active; inhibition, % at 9.66 µM; AID 1053197, 2014;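 active = inhibition above a cutoff: mean of compounds within the control limits plus 3 SD of those, cut at about 17% in these data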;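 also: 0% = plate median of compound wells and 100% = probe without SIAE protein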
Target sequence (Q9HAT2 whole entry, looked up): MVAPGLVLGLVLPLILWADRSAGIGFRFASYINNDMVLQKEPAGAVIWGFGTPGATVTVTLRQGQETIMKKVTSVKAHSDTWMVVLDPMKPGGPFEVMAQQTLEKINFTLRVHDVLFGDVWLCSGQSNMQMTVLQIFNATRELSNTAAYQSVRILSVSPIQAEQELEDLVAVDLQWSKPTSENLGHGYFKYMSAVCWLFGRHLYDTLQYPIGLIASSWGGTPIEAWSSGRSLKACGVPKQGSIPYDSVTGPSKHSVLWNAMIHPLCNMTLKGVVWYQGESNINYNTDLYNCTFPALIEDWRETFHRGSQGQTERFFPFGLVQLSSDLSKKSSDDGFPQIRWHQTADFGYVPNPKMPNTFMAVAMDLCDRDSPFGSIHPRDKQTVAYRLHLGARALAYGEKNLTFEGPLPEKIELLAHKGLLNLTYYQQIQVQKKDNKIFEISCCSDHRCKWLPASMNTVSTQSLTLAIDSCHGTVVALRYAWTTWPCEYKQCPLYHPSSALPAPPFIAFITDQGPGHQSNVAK
pPAFAH FP inh = pPAFAH enzyme inhibitors, primary screen, biochemical, fluorescence polarization, human; Platelet-activating factor acetylhydrolase (Homo sapiens), Q13093; recombinant pPAFAH, FP-rhodamine probe fluorescence polarization; inhibition, % at 3.39 µM; 330,000 tested, 1.5% active; AID 463082, 2010;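 active = inhibition above the mean inhibition across the screen plus 3 SD, cut at about 25% in these data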;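 also: inhibitors block binding of the rhodamine activity-based probe so polarization drops; 0% = enzyme with DMSO and 100% = wells lacking pPAFAH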
HTRA1 inh = HTRA1 serine protease inhibitors, primary screen, biochemical, fluorescence polarization, HTS; 340,000 tested, 0.5% active; inhibition, % at 5.96 µM; Q92743; recombinant HTRA1, FP-rhodamine activity-based probe; AID 504803, 2011; in the data active = inhibition above about 36%;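 also: 0% = enzyme with DMSO and 100% = wells lacking enzyme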
TCR-CD3 inh = inhibitors of human TCR-CD3 interaction, primary screen, biochemical, fluorescence, TAMRA-labeled TCR probe. inhibition, % at 9.4 µM. 360,000 tested, 0.37% active. T-cell receptor (TCR). AID 651800, 2012; in the data active = inhibition above about 19%;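 also: recombinant mutant TCR 2C K166C tagged with TAMRA read by polarization; 0% = receptor in buffer alone and 100% = receptor with positive control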
mABHD4 FP = ABHD4 inhibitors, primary screen, biochemical, fluorescence polarization, mouse | purified mABHD4, FP-Rh probe fluorescence polarization | 370,000 tested, 0.54% active | inhibition, % at 8.92 µM | (Lyso)-N-acylphosphatidylethanolamine lipase (Mus musculus), Q8VD66;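 active = inhibition exceeding the mean over every tested compound plus 3 SD, cut at about 30% in these data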;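 also: 0% = plate median of compound wells and 100% = S159A mutant with DMSO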
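Assay system: wild-type mouse ABHD4 protein; compound: single nominal dose of 8.92 µM, 0.89% DMSO final; schedule: 45 min + 60 min at 25 °C; measured by: FP readout, ex 525 nm / em 598 nm; evaluation: % inhibition of FP-Rh probe binding versus controls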
mABHD4 conf = ABHD4 inhibitors, retest, confirmation, biochemical, fluorescence polarization, mouse; shares compounds with mABHD4 FP; purified mABHD4, FP-Rh probe fluorescence polarization; inhibition, % at 8.92 µM; 1,800 tested, 55% active;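 active = mean inhibition across replicates above the hit cutoff set in the primary screen, cut at about 30% in these data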;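 also: 0% = wild-type ABHD4 with DMSO and 100% = catalytically dead S159A mutant with DMSO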
An asterisk follows results filed as active; x = no result shown. Sampled rows, rich in hits. Any-hit rate of the full collection: about 2.3%.

SMILES	SIAE primary	pPAFAH FP inh	HTRA1 inh	TCR-CD3 inh	mABHD4 FP	mABHD4 conf
CCOC(=O)/C(N=Nc1sc(C(=O)OCC)c(C)c1C(=O)OCC)=C(\C)O	x	2	x	x	x	x
N=C1S/C(=C\c2ccc(-c3ccccc3C(=O)O)o2)C(=O)N1c1ccc2c(c1)OCO2	-2	x	8	0	49*	63*
COC(=O)C1CN(C2CCCC2)CCS(=O)(=O)N1Cc1ccc(C(F)(F)F)cc1 (stereo not drawn)	3	x	x	x	-3	x
C[N+](C)(C)CCCCCCC(=O)/C=N/O	15	5	-7	-1	0	x
COC(=O)C1=C(C)N(Cc2cccc(C(F)(F)F)c2)C(=NCC2CC2)NC1c1ccccc1 (stereo not drawn)	6	x	x	4	10	x
Cn1cc([C@]2(O)C(=O)Nc3ccc(Br)cc32)c2ccccc21	-9	x	x	-1	-1	x
Cc1cc(C(C)(C)CC(C)(C)C)ccc1OCCOCC[N+](C)(C)Cc1ccccc1	3	24	25	5	36*	45*
COc1ccc2nc(NNC(=O)c3cc(=O)c4ccccc4o3)sc2c1	12	24	32	-1	18	x
Cc1nc2nc(C)n(CCN3CCOCC3)c(=O)c2c(-c2cccc([N+](=O)[O-])c2)c1C(=O)CCCCCCCCCCN1CCC(c2ccccc2)(c2ccccc2)CC1	9	x	-39	3	30*	39*
COc1cc(/C=N/NC(=S)NC2CC3C=CC2C3)cc(OC)c1OC (stereo not drawn)	12	9	x	-7	30*	38*
COCCNC(=O)c1cccc(OC2CCN(Cc3ccc(C(C)C)cc3)CC2)c1	-1	4	-4	1	5	x
COc1ccc(C(=O)OCC(=O)N2CCc3ccccc3C2)cc1OC	2	5	-1	2	4	x
COc1ccccc1NC(=O)OCCCN1CCC2(CCC(C)CC2)C1=O (stereo not drawn)	10	x	x	x	2	x
CCOC(=O)C[C@@H]1OC[C@H](C(C)C)N1S(=O)(=O)c1ccc(C)cc1	2	x	x	-1	-3	x
Cc1cc2c(NC(=O)Nc3ccc(C(F)(F)F)cc3)cccc2nn1	-25	10	35	6	109*	-101
CC(C)CNc1cccc2c1S(=O)(=O)N(Cc1ccc(F)cc1)[C@@H](C)[C@H](c1ccccc1)O2	3	x	x	-1	-3	x
O=C(O)c1ccc(NCCc2ccc(Cl)cc2)c([N+](=O)[O-])c1	-2	9	-7	-1	57*	53*
O=C1/C(=N\S(=O)(=O)c2cccs2)C([n+]2ccccc2)=C([O-])c2ccccc21	3	1	9	3	-1	x
CNC[C@H](CC1CCCCC1)NC[C@H](Cc1ccccc1)NCCC12CC3CC(CC(C3)C1)C2	2	-2	-5	-6	48*	75*
Cc1cc(/C=C2/C(=O)NN(c3ccccc3)C2=O)c(C)n1-c1ccc(O)cc1	1	0	3	8	34*	27
CN(C)c1ccc(C=Nc2ccc(N(C)C)cc2)cc1	14	19	35	15	37*	22
CCC(C)(C)c1ccc(OCCCC[n+]2ccc(C)cc2)c(C(C)(C)CC)c1	3	2	x	-6	33*	50*
Cn1c(Cc2cccs2)nnc1SCC(=O)Nc1ccc(OCc2ccccc2)cc1	2	x	x	x	0	x
O=C(CCCN1C(=O)/C(=C/c2cccs2)SC1=S)NNC(=O)c1ccncc1	-12	3	2	8	6	x
CC(C)[C@H]1Cn2nncc2Cn2c3ccccc3c(=O)n21	-1	x	x	x	0	x
SMILES	SIAE primary	pPAFAH FP inh	HTRA1 inh	TCR-CD3 inh	mABHD4 FP	mABHD4 conf
COCc1cc(N2CCN(C(=O)OC(C)(C)C)C[C@H]2C)ccc1N1CC[C@H](O)C1	11	x	x	3	38*	9
CCc1ccc2[nH]c(O)c(N=NC3=NC(=O)CS3)c2c1	-1	24	11	0	31*	41*
NC(CO)C(=O)NNCc1ccc(O)c(O)c1O (stereo not drawn)	13	28*	7	16	37*	21
CCCCNc1c(-c2ccc(SC(C)CC)c(OC)c2)nc2ccc(C)cn12 (stereo not drawn)	9	23	-19	3	36*	47*
Oc1c(C=C2N=c3ccccc3=N2)sc(=S)n1-c1ccc2ccccc2c1	4	4	-3	0	2	x
Cc1ccc(C(=O)Nc2nc3ccccc3[nH]2)cc1	-6	1	-4	-8	30*	21
C=CCN1[C@H](CC(C)C)COc2cccc(F)c2S1(=O)=O	-3	x	x	x	0	x
NC(=NCCc1c[nH]c2ccccc12)NC(=O)OCc1ccccc1	1	x	x	x	9	x
NNc1nc2c(F)cccc2s1	11	3	24	-5	77*	32*
COc1ccc(/C=N/NC(=O)c2nn(-c3ccc(Cl)cc3)c(=O)c3c(N)scc23)cc1	11	22	22	-1	30*	17
Nc1[nH]c(C(=O)c2ccccc2)c(-c2ccc(Cl)c(F)c2)c1C(=O)NCCc1c[nH]c2ccccc12	16	x	x	1	40*	43*
CN(c1ccccc1)c1ccc(/C=C(/CCC(=O)O)c2nc3ccccc3s2)cc1[N+](=O)[O-]	7	x	33	-10	46*	56*
CCOC(=O)N1CCN(C(=O)C[C@H]2C[C@@]3(C(=O)OC)C(=C[C@H](COCc4ccccc4)O[C@@H]3C)N(Cc3cccc4ccccc34)C2=O)CC1	1	x	x	x	-4	x
CN(CCO)c1ccc2c(c1)Oc1ccccc1CN(Cc1cn(Cc3ccc(C(F)(F)F)cc3)nn1)S2(=O)=O	4	x	x	x	5	x
O=[N+]([O-])c1ccc(Cl)c2cccnc12	4	-6	1	-1	-7	x
COc1ccc2c(c1)CN1C(=O)N(Cc3ccccc3)S(=O)(=O)CC21 (stereo not drawn)	-11	x	x	x	-7	x
CC(=O)c1ccc(NCC(=O)N2CCN(S(=O)(=O)c3ccccc3)CC2)cc1	-1	3	0	1	-4	x
Nc1[nH]c(C(=O)c2ccccc2)c(-c2cccc(C(F)(F)F)c2)c1C(=O)NCCc1c[nH]c2ccccc12	13	x	x	-2	31*	3
Cc1ccc(C(c2ccc(C)o2)c2cccc([N+](=O)[O-])c2O)o1	7	23	-1	3	18	x
COc1cccc(N=Nc2c(N)[nH][nH]c2=O)c1	8	-3	6	6	6	x
